Compound activity from PubChem.
KCNQ1 pot: potentiates or activates the human KCNQ1 potassium channel. hit rate 0.35% among 310,000. CHO-K1 KCNQ1, thallium flux FluxOR fluorescence; active compounds read high. B-score at 10 µM. P51787;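 active means fluorescence ratio B-score, a plate-corrected score, at least three library SD, with initial intensity B-score within 5 SD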
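assay system = KCNQ1-transfected CHO-K1 cells | medium = assay buffer with matched DMSO | probe or stimulus = depolarizing K+/Tl+ stimulus, K2SO4 and Tl2SO4 each 12.5 mM in 5x stock | dosing = single dose | incubation = dye 90 min, compound 20 min, room temperature | detection = kinetic FluxOR fluorescence, 10 s baseline plus 110 s post-stimulus | evaluation = ratio B score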
hERG protect: compounds protecting human hERG from proarrhythmic drug block. Q12809. CHO-hERG, FluxOR thallium flux, dofetilide IC70 present. activation (rescue from dofetilide block), less the hit threshold, % at 10 µM. hit rate 0.51% among 310,000. AID 1511;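 active means activation above the mean of controls blocked by dofetilide plus 5 SD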;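 further: thallium influx through hERG after potassium depolarization seen as dye fluorescence rise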
KCNK3 inh: human KCNK3 channel inhibition, primary screen | B-score at 10 µM | O14649 | hit rate 0.84% among 340,000 | CHO-KCNK3 thallium flux, FluxOR fluorescence; active compounds read low;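 active means B-score under library mean minus 4 SD, starting fluorescence ratio at most library mean plus 5 SD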;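 further: more negative B-score means stronger inhibition of thallium flux through KCNK3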
Target sequence (O14649 whole entry, looked up): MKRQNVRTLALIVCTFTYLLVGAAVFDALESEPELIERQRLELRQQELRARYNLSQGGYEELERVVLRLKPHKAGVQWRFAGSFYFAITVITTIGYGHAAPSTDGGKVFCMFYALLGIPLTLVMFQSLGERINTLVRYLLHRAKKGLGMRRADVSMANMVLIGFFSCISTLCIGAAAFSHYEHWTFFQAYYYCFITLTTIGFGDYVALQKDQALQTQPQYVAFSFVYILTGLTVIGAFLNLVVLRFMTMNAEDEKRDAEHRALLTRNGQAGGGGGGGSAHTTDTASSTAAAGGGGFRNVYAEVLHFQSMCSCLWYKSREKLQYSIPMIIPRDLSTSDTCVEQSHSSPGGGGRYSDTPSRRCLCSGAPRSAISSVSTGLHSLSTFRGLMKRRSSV
KCNQ1 block: blocks the human KCNQ1 potassium channel. P51787. CHO-K1 KCNQ1, FluxOR thallium flux fluorescence; active compounds read high. B-score at 10 µM. hit rate 1.3% among 310,000;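 active means compounds whose thallium flux B-score, printed positive for inhibition, exceeds three library SD while starting fluorescence stays within three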;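 further: channel opened by potassium depolarization with thallium stimulus after 20 min compound exposure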
KCNK9 block: inhibitors of human KCNK9 two-pore domain potassium channel; Q9NPC2; HEK293 KCNK9, FluxOR thallium flux fluorescence; active compounds read low; B-score at 10 µM; hit rate 1.2% among 310,000;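 active means ratio B-score over 3 SD below the library mean, with starting fluorescence within 5 SD of its mean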;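 further: negative B-score means less thallium flux so channel inhibition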
Kir21 inh: Kir2.1 (mouse) channel inhibition | P35561 | B-score at 10 µM | HEK293-Kir2.1, FluxOR thallium flux fluorescence; active compounds read low | hit rate 0.85% among 310,000;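 active means fluorescence ratio B-score at or below minus 3 SD of library scores, with starting-brightness B-score within 2 SD, cut at about -4.2 in these data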;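 further: channel flux triggered by added potassium and thallium sulfate stimulus; B-score of peak minus minimum fluorescence over baseline after thallium stimulus; more negative B-score means stronger Kir2.1 block with less thallium influx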
KCNK3 inh conf: confirmation of human KCNK3 two-pore domain potassium channel inhibitors; shares compounds with KCNK3 inh; CHO-KCNK3 thallium flux, FluxOR fluorescence; 0% buffer, 100% carvedilol maximal block; ratio percent of control, % at 10 µM; hit rate 99% among 2,400;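 active means ratio percent of control, averaged over triplicates, above buffer control mean plus 5 SD, cut at about 64% in these data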;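 further: ratio is the fluorescence rise from min to max over baseline after thallium stimulus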
KCNK3 uninduced: counter-screen for KCNK3 inhibitors: effect in non-induced cells | shares compounds with KCNK3 inh | thallium flux ratio (lower = more inhibition) at 10 µM | non-induced KCNK3 parental cells, FluxOR thallium flux; active compounds read low | AID 651747 | hit rate 40% among 2,400;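 active means thallium flux ratio, averaged over three wells, more than 5 SD below the buffer control mean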;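 further: host cells are CHO cells without KCNK3 induction; ratio is peak minus trough fluorescence over baseline then normalized to buffer controls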
* = called active by the depositor. In the library only some 3.7% were active in any assay of this set; here they are far more common.

How did O=S(=O)(c1cc(Cl)ccc1Cl)N1CCCCC1 do in these assays?
KCNQ1 pot: inactive; hERG protect: -16; KCNK3 inh: inactive; KCNQ1 block: inactive; KCNK9 block: inactive; Kir21 inh: -0.24

How did Cc1cc(C)nc(N(C#N)Cc2cccc3ccccc23)n1 do in these assays?
KCNQ1 pot: inactive; hERG protect: -6; KCNK3 inh: -9.2*; KCNQ1 block: inactive; KCNK9 block: inactive; Kir21 inh: -1.1; KCNK3 inh conf: 74*; KCNK3 uninduced: inactive

How did O=C(c1ccccc1)N1CCN(C(=O)c2ccccc2)c2ccccc21 do in these assays?
KCNK3 inh: inactive

Results for CC(C)(C)NC(=O)NC(=O)CSc1ccc(S(=O)(=O)N2CCCCC2)cn1 ?
KCNK3 inh: inactive

Results for Clc1cccc(OCc2nnc(-c3ccccc3Br)o2)c1 ?
KCNQ1 pot: inactive; hERG protect: -13; KCNK3 inh: -11*; KCNQ1 block: inactive; KCNK9 block: inactive; Kir21 inh: 0.31; KCNK3 inh conf: 105*; KCNK3 uninduced: inactive

How did CCOc1cccc(C(=O)Nc2cccc(-c3nnc(-c4ccccc4)o3)c2)c1 do in these assays?
KCNQ1 pot: inactive; hERG protect: -3; KCNK3 inh: -11*; KCNQ1 block: inactive; KCNK9 block: inactive; Kir21 inh: -1.8; KCNK3 inh conf: 121*; KCNK3 uninduced: 0.14*

How did COc1cc(/C=N/NC(=O)C2CCN(CC(O)COCc3ccccc3)CC2)ccc1O (stereo unspecified) do in these assays?
KCNQ1 pot: inactive; hERG protect: -17; KCNK3 inh: inactive; KCNQ1 block: inactive; KCNK9 block: inactive; Kir21 inh: 1.6

How did OC[C@@H](O)[C@@H](O[C@@H]1O[C@H](CO)[C@H](O)[C@H](O)[C@H]1O)[C@H](O)[C@@H](O)CO do in these assays?
KCNQ1 pot: inactive; hERG protect: -4; KCNK3 inh: inactive; KCNQ1 block: inactive; KCNK9 block: inactive; Kir21 inh: 1.8

What do the screens show for `CCN1C=C(Cc2ccc(F)cc2)C2=C(C1)C(c1ccc(F)cc1)C(C#N)=C(N)O2` (stereo unspecified)?
KCNQ1 pot: inactive; hERG protect: -12; KCNK3 inh: -9.7*; KCNQ1 block: inactive; KCNK9 block: inactive; Kir21 inh: -1.6; KCNK3 inh conf: 110*; KCNK3 uninduced: inactive

Results for Cc1cccc(C)c1NC(=O)CNC(=O)Cc1ccccc1[N+](=O)[O-] ?
KCNQ1 pot: inactive; hERG protect: -4; KCNK3 inh: inactive; KCNQ1 block: inactive; KCNK9 block: inactive; Kir21 inh: -0.22

Results for COCCOC(=O)c1c(NC(=O)COC(=O)c2ccc(C)o2)sc(C(N)=O)c1C ?
KCNK3 inh: inactive

How did Cc1ccc(C)c(NS(=O)(=O)c2cc(C(=O)NCCSC3CCCCC3)ccc2C)c1 do in these assays?
KCNQ1 pot: inactive; hERG protect: -5; KCNK3 inh: -10*; KCNQ1 block: inactive; KCNK9 block: -7.9*; Kir21 inh: -0.93; KCNK3 inh conf: 110*; KCNK3 uninduced: inactive

What do the screens show for `COc1cccc(NC(=O)c2cc(-c3ccc(OC)cc3OC)nc3ccccc23)c1`?
KCNQ1 pot: inactive; hERG protect: -9; KCNK3 inh: -9.4*; KCNQ1 block: 6*; KCNK9 block: inactive; Kir21 inh: 0.01; KCNK3 inh conf: 103*; KCNK3 uninduced: inactive

Results for CC(C)c1cc(=O)oc2c3c4c(cc12)CCCN4CCC3 ?
KCNQ1 pot: inactive; hERG protect: -13; KCNK3 inh: inactive; KCNQ1 block: inactive; KCNK9 block: inactive; Kir21 inh: -0.93

How did O=C(CSc1nnc(NC(=O)c2ccccc2F)s1)NCC1CCCO1 (stereo unspecified) do in these assays?
KCNQ1 pot: inactive; hERG protect: -9; KCNK3 inh: -8.8*; KCNQ1 block: inactive; KCNK9 block: inactive; Kir21 inh: 0.28; KCNK3 inh conf: 86*; KCNK3 uninduced: inactive
